Test results reported in ChEMBL document CHEMBL1154477, “1,2,3-Triazol-carboxanilides and 1,2,3-triazol-(N-benzyl)-carboxamides as BK-potassium channel activators. XII” (Eur J Med Chem, 2008).

Columns and labels:
Format in all cases: tissue-based
[1] = target: Calcium-activated potassium channel subunit alpha-1 (Rattus norvegicus) (UniProt Q62976); assay: (§1) Activation of BK channel in Wistar rat thoracic aorta assessed as relaxation of KCl-induced contraction
Procedure, shortened: (§2)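 Endothelium-denuded aortic rings in Tyrode at 37 °C, gassed 95% O2/5% CO2. Denudation was confirmed by under 10% acetylcholine relaxation of KCl 20 mM tone. Rings were precontracted with KCl 20 mM, then given cumulative 3-fold increasing concentrations from 10 nM (DMSO stock, diluted in Tyrode). Efficacy was maximal relaxation as % of KCl tone; pIC50 was derived only when efficacy was ≥55%. 5-10 experiments.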

[2] = target: Calcium-activated potassium channel subunit alpha-1 (Rattus norvegicus, UniProt Q62976); assay: as §1; procedure, shortened: as §2
Calcium-activated potassium channel subunit alpha-1, sequence (Q62976 whole entry): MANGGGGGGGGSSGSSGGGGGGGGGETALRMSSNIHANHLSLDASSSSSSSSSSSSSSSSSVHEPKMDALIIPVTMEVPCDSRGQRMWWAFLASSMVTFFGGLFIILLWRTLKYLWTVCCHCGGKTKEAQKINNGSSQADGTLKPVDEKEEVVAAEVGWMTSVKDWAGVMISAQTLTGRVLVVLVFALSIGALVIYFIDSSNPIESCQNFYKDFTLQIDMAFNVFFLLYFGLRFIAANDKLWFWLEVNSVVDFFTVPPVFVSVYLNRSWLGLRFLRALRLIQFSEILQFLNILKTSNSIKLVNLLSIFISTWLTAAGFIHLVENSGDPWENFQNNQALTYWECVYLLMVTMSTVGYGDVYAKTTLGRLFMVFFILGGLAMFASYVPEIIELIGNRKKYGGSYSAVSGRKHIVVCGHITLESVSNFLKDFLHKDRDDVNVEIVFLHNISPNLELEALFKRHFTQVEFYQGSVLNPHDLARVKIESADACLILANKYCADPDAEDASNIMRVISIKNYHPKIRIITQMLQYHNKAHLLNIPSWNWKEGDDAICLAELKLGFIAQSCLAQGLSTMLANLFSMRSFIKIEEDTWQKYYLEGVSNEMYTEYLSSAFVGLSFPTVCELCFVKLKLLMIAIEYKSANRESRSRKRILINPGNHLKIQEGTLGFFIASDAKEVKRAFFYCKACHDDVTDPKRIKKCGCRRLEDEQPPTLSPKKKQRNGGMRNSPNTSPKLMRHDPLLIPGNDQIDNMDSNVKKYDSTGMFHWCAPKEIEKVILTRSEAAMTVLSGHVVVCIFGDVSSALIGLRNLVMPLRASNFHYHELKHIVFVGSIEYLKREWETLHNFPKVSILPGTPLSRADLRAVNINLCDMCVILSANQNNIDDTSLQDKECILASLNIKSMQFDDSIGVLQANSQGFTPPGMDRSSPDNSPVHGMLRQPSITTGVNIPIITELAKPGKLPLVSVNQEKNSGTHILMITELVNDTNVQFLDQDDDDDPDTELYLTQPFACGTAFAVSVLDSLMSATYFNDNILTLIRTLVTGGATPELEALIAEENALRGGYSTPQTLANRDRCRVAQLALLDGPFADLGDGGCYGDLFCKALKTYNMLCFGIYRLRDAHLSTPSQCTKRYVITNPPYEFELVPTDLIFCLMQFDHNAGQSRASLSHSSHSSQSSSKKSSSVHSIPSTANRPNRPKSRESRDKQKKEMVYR

[3] = target: Calcium-activated potassium channel subunit alpha-1 (Rattus norvegicus) (UniProt Q62976); assay: Activation of BK channel in Wistar rat thoracic aorta assessed as relaxation of KCl-induced contraction in presence of potassium channel blocker TEAC
Procedure, shortened: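 Endothelium-denuded aortic rings in gassed Tyrode at 37 °C, incubated with tetraethylammonium chloride 10 mM for 20 min before KCl 20 mM precontraction. Cumulative 3-fold increasing concentrations from 10 nM were added at the plateau. Relaxation was expressed as % of KCl tone, with pIC50 as the negative log molar concentration halving the tone. 5-10 experiments.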

Calcium-activated potassium channel subunit alpha-1 (Rattus norvegicus), sequence (Q62976 whole entry): as above

SMILES | Emax [1] [%] | IC50 [2] [µM] | Emax [3] [%]
Cc1c(C(=O)Nc2ccccc2O)nnn1Cc1ccccc1F | 35 | – | –
Cc1c(C(=O)NCc2ccccc2Cl)nnn1Cc1ccccc1O | 51 | – | –
Cc1c(C(=O)NCc2ccccc2O)nnn1Cc1ccccc1O | 76 | 21.9 | –
Cc1c(C(=O)Nc2ccccc2O)nnn1Cc1ccccc1Cl | 52 | – | –
Cc1c(C(=O)Nc2ccc(Cl)cc2)nnn1Cc1ccccc1O | 53 | – | –
Cc1c(C(=O)NCc2ccccc2)nnn1Cc1ccccc1O | 48 | – | –
Cc1c(C(=O)NCc2ccccc2O)nnn1Cc1ccccc1Cl | 49 | – | –
Cc1c(C(=O)Nc2ccccc2)nnn1Cc1ccccc1O | 89 | 17.8 | 37
Cc1c(C(=O)NCc2ccccc2O)nnn1Cc1ccccc1F | 24 | – | –
Cc1c(C(=O)Nc2ccccc2O)nnn1Cc1ccccc1O | 81 | 20.4 | –
O=c1[nH]c2cc(C(F)(F)F)ccc2n1-c1cc(C(F)(F)F)ccc1O | 94 | 5.13 | –
